From PubChem BioAssay
CAL PDZ FP-1: blocks peptide binding to human CAL PDZ domain; inhibition, % at 20 µM; AID 504414; purified CAL PDZ, TMR-peptide fluorescence polarization, 1 h; Q9HD26; 330,000 tested, 0.02% active;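 active = highest replicate inhibition of at least 40%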;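 also: plate controls were DMSO neutral control wells for no effect and unlabeled competitor peptide control wells for full effect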
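Control set: unlabelled peptide and DMSO controls / Material: purified CerCALP PDZ construct / Timing: 1 h incubation at room temperature before polarization reading / Doses: 20 µM, one dose / Detection: fluorescence polarization (mP)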
CDK5 p35 inh: inhibitors of human CDK5/p35 kinase; inhibition, % at 10 µM; Recombinant CDK5/p35, ADP-Glo luminescence, 60 min; 330,000 tested, 0.01% active; Q00535+Q15078;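 active = highest replicate inhibition of at least 50% and at least 75% of replicates reaching 50%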;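 also: plate controls were DMSO neutral control for no effect and GW8510 at 10 µM for full effect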
Target sequence (Q00535 whole entry, looked up): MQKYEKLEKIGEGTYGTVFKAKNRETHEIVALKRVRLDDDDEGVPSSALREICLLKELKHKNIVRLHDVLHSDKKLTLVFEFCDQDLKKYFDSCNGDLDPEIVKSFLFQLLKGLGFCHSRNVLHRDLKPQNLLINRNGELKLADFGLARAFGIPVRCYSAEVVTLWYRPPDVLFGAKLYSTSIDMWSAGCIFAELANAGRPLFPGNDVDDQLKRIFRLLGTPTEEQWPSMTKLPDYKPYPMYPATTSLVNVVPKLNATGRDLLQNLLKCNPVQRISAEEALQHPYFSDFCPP
Target sequence (Q15078 whole entry, looked up): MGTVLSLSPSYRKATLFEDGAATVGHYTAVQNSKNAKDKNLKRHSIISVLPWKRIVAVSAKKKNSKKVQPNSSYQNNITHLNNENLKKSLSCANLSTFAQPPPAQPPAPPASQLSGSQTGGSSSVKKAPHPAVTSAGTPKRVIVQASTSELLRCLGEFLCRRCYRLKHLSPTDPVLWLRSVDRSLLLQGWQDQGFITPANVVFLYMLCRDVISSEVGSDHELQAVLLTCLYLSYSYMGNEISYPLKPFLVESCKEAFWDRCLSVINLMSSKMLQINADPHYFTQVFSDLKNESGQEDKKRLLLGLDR
Dyrk1A ADPGlo: blocks rat Dyrk1A kinase activity; inhibition, % at 12.5 µM; ADP-Glo luminescence, NFATc1 peptide; Q63470; 310,000 tested, 0.43% active; in the data active = inhibition above about 50%;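 also: plate controls were vehicle with enzyme for no effect and no enzyme for full effect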
PvdQ acylase: P. aeruginosa PvdQ acylase inhibition; purified PvdQ acylase, fluorescence plate reader; inhibition, % at 10 µM; 340,000 tested, 0.063% active; in the data active = inhibition above about 30%, passing the limit was not always enough;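 also: 0% = vehicle neutral wells and 100% = reference inhibitor wells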
CAL PDZ FP-2: blocks peptide binding to the human CAL PDZ domain; Q9HD26; inhibition, % at 24.9 µM; purified CAL PDZ, TMR-peptide fluorescence polarization, 1 h; AID 602252; 300,000 tested, 0.92% active;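 active = mean inhibition of at least 30% with at least half of replicates also reaching 30%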;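 also: 0% = DMSO neutral control and 100% = excess unlabeled competitor peptide PRC23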
TbMetRS inhib: Trypanosoma brucei MetRS inhibition | purified T. brucei MetRS, ATP depletion, Kinase-Glo luminescence | inhibition, % at 11.9 µM | 360,000 tested, 0.4% active | AID 624268;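 active = inhibition above a per-plate cutoff of the control wells' mean inhibition plus 3 SD, cut at about 5.5% in these data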;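 also: 0% = DMSO wells median and 100% = median of wells with control inhibitor compound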
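Material – parasite MetRS enzyme · Medium – HEPES-MgCl2-KCl buffer plus DTT, spermine, BSA, pyrophosphatase · Reagent – ATP, methionine and E. coli bulk tRNA substrates · Times – 15 min enzyme-compound preincubation, 2 h reaction, 10 min detection, 25 °C · Measured by – luminescence of leftover ATP · Evaluation – percent inhibition relative to median high and low control wells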
Active calls of the source: *. The list is not random: actives were taken first. Their share in the collection is about 1.4%.

What do the screens show for `COc1ccc(CCNC(=O)c2cc3ccc(Cl)cc3nc2N)cc1`?
TbMetRS inhib: 0.0

How did COc1ccc(-c2cn3cc(C)ccc3n2)cc1OC do in these assays?
CAL PDZ FP-1: 0.2; CDK5 p35 inh: 1.5; Dyrk1A ADPGlo: 2.9; PvdQ acylase: -19.3; CAL PDZ FP-2: 0.5; TbMetRS inhib: -1.0

What do the screens show for `Brc1cccc(-c2nc3ccc(Br)cn3c2Cc2ccccc2)c1`?
TbMetRS inhib: 0.2

Results for COc1ccc(OCc2nn[nH]n2)cc1 ?
CAL PDZ FP-1: 1.5; CDK5 p35 inh: -0.1; PvdQ acylase: -6.0; CAL PDZ FP-2: -2.6; TbMetRS inhib: 0.0

How did O=C(NNC(=O)c1ccccc1[N+](=O)[O-])c1csc(N2CCOCC2)n1 do in these assays?
CAL PDZ FP-1: -2.3; CDK5 p35 inh: 0.5; Dyrk1A ADPGlo: 7.5; PvdQ acylase: -12.9; CAL PDZ FP-2: 48.8*; TbMetRS inhib: -0.4

How did Cc1ccccc1-n1nnnc1SCC(=O)c1c(N)n(C)c(=O)n(C)c1=O do in these assays?
CAL PDZ FP-1: 0.9; CDK5 p35 inh: 0.9; Dyrk1A ADPGlo: -10.2; PvdQ acylase: -7.5; CAL PDZ FP-2: 31.9*; TbMetRS inhib: 0.0

How did COc1ccccc1Oc1nc2c(c(=O)n(Cc3ccccc3F)c(=O)n2C)n1C do in these assays?
CAL PDZ FP-1: -2.3; CDK5 p35 inh: 1.5; Dyrk1A ADPGlo: 2.5; PvdQ acylase: -5.7; CAL PDZ FP-2: 75.1*; TbMetRS inhib: -0.3

Results for CCn1nc(C)c(CN2CCC(Oc3ccc(C(=O)N4CCCC4)cc3)CC2)c1C ?
CAL PDZ FP-1: -1.3; CDK5 p35 inh: -1.3; Dyrk1A ADPGlo: -2.0; PvdQ acylase: -10.7; CAL PDZ FP-2: 51.0*; TbMetRS inhib: -0.2

How did COc1ccc(-c2cc(NCc3ccccn3)n3ncnc3n2)cc1 do in these assays?
CAL PDZ FP-1: -4.9; CDK5 p35 inh: 0.5; Dyrk1A ADPGlo: 8.6; PvdQ acylase: -3.0; CAL PDZ FP-2: -5.7; TbMetRS inhib: -0.9

Results for O=C(NNC(=O)c1cccc(C(F)(F)F)c1)c1ccc(-n2cnnn2)cc1 ?
CAL PDZ FP-1: 0.0; CDK5 p35 inh: -1.2; PvdQ acylase: -12.4; CAL PDZ FP-2: 92.2*; TbMetRS inhib: 0.0

Results for CCCC(=O)N1CCC1(C)C(=O)Nc1ccc(OC(F)F)cc1 (stereo unspecified) ?
TbMetRS inhib: -0.4

How did COc1ccc(CCN2CN(S(=O)(=O)c3ccc(C)cc3)c3nc4ccccc4nc32)cc1OC do in these assays?
CAL PDZ FP-1: -1.2; CDK5 p35 inh: -1.3; Dyrk1A ADPGlo: 5.9; PvdQ acylase: -10.0; CAL PDZ FP-2: -3.6; TbMetRS inhib: 0.6

How did CCC1(C)CC2(CCCN(CCC(O)(c3ccccc3)c3ccccc3)C2)CCO1 (stereo unspecified) do in these assays?
CAL PDZ FP-1: -1.7; CDK5 p35 inh: 3.1; Dyrk1A ADPGlo: 2.4; PvdQ acylase: 4.5; TbMetRS inhib: -0.7

What do the screens show for `CC1(C(=O)NCc2ccccc2)CN(S(C)(=O)=O)CC(=O)N1CCc1c[nH]c2ccccc12` (stereo unspecified)?
TbMetRS inhib: -0.8

How did Cc1ccc(N2CC(=O)Nc3c(sc4nc(C)cc(C)c34)C2=O)cc1 do in these assays?
CAL PDZ FP-1: 0.0; CDK5 p35 inh: -5.0; Dyrk1A ADPGlo: -10.5; PvdQ acylase: -9.6; TbMetRS inhib: -0.3

What do the screens show for `CCCCCCN1C[C@H](O)[C@@H](n2cc(C3CC3)nn2)C[C@@H]1c1ccccc1`?
TbMetRS inhib: -1.1

How did CC(C)C(C)(C#N)NC(=O)CSc1nnc(-c2ccncc2)n1Cc1ccccc1 (stereo unspecified) do in these assays?
CAL PDZ FP-1: -1.3; CDK5 p35 inh: 0.7; Dyrk1A ADPGlo: -4.7; PvdQ acylase: -11.1; CAL PDZ FP-2: 35.1*; TbMetRS inhib: -0.4

How did O=[N+]([O-])c1cccnc1Oc1ccc(OCc2ccccc2)cc1 do in these assays?
CAL PDZ FP-1: -0.5; CDK5 p35 inh: -1.4; Dyrk1A ADPGlo: 0.7; PvdQ acylase: -12.7; CAL PDZ FP-2: 1.1; TbMetRS inhib: -0.3

What do the screens show for `CCCCN(C)Cc1c(C)[nH]c2ccccc2c1=O`?
CAL PDZ FP-1: -2.4; CDK5 p35 inh: 0.0; Dyrk1A ADPGlo: -3.6; PvdQ acylase: -15.3; CAL PDZ FP-2: -0.6; TbMetRS inhib: 0.5

What do the screens show for `O=C1NC[C@H](Cc2ccccc2)N(C[C@@H]2CCCN2C[C@H](Cc2ccc(O)cc2)N2C[C@H](Cc3ccccc3)N(CC3CCCCCC3)C(=O)C2=O)C1=O`?
TbMetRS inhib: -1.5

Results for COCCN(C(=O)c1csnn1)C(C(=O)NC1CCCCC1)c1ccccc1 (stereo unspecified) ?
CAL PDZ FP-1: -1.3; CDK5 p35 inh: -2.0; Dyrk1A ADPGlo: -1.6; PvdQ acylase: -3.7; CAL PDZ FP-2: 0.9; TbMetRS inhib: 0.1

How did COc1ccc(-n2nc3c(c2NC(=O)c2ccco2)CS(=O)(=O)C3)cc1 do in these assays?
CAL PDZ FP-1: -1.0; CDK5 p35 inh: 0.3; Dyrk1A ADPGlo: 19.8; PvdQ acylase: -13.9; CAL PDZ FP-2: 76.2*; TbMetRS inhib: -0.3

Results for COc1c(-c2ccc(O)c(O)c2)oc2cc(O)cc(O)c2c1=O ?
CAL PDZ FP-1: 0.1; CDK5 p35 inh: 9.5; Dyrk1A ADPGlo: 85.2*; PvdQ acylase: 0.6; CAL PDZ FP-2: 0.1; TbMetRS inhib: -1.0

How did Cc1noc(NS(=O)(=O)c2ccc(NC(=O)COc3ccc(Cl)cc3Cl)cc2)c1C do in these assays?
CAL PDZ FP-1: -1.9; CDK5 p35 inh: 0.5; Dyrk1A ADPGlo: 0.4; PvdQ acylase: 5.0; CAL PDZ FP-2: -2.4; TbMetRS inhib: 4.1

How did COc1ccc(-c2cc(C(=O)O)sc2C)cc1 do in these assays?
CAL PDZ FP-1: -1.7; CDK5 p35 inh: 0.3; PvdQ acylase: -3.8; CAL PDZ FP-2: 43.7*; TbMetRS inhib: 0.1

How did CCCNC(=O)C1(C)CCN(Cc2ccc(OC)c3ccccc23)C1 (stereo unspecified) do in these assays?
TbMetRS inhib: -0.2

How did CCC1(CC)C(=O)N(C)C(=O)NC1=NCc1ccccc1 do in these assays?
CAL PDZ FP-1: -0.1; CDK5 p35 inh: -0.5; Dyrk1A ADPGlo: 3.0; PvdQ acylase: -7.6; CAL PDZ FP-2: 0.0; TbMetRS inhib: -1.0

Results for Cc1cc(C)c2c3c(sc2n1)C(=O)N(c1ccccc1C)CC(=O)N3 ?
CAL PDZ FP-1: -0.8; CDK5 p35 inh: -0.3; Dyrk1A ADPGlo: 0.5; PvdQ acylase: -15.1; CAL PDZ FP-2: 73.9*; TbMetRS inhib: -0.1

Results for COc1ccc(CN2C(=O)CCCC2(C)c2nc3ccccc3[nH]2)cc1 (stereo unspecified) ?
TbMetRS inhib: -0.4

Results for Cc1nnc2sc(SCC(=O)Nc3cccc(Cl)c3)nn2c1=O ?
CAL PDZ FP-1: 12.3; CDK5 p35 inh: -1.4; Dyrk1A ADPGlo: -0.1; PvdQ acylase: -21.3; CAL PDZ FP-2: 99.5*; TbMetRS inhib: -0.1

What do the screens show for `COc1cc(/C=N/NC(=S)NCC2CCCO2)cc(OC)c1OC` (stereo unspecified)?
CAL PDZ FP-1: 0.9; CDK5 p35 inh: 0.9; Dyrk1A ADPGlo: 1.1; PvdQ acylase: -15.6; CAL PDZ FP-2: 35.7*; TbMetRS inhib: 0.2
